Results reported in ChEMBL document CHEMBL3286204, “Lignans from the fruit of Schisandra glaucescens with antioxidant and neuroprotective properties” (J Nat Prod, 2014).
Active and inactive are the calls of the source. No cut-off for these calls is given here.

Experiments:
[1] = biological target: Amyloid-beta precursor protein (Homo sapiens) (UniProt P05067); assay: Neuroprotective activity against amyloid beta (25 to 35)-induced cell death in human SH-SY5Y cells assessed as cell viability at 10 uM after 24 hrs by MTT assay relative to control; format: functional, cell-based
[2] = tested on: Radical scavenging activity; assay: Antioxidant activity assessed as 300 uM DPPH free radical scavenging activity under dark condition after 30 mins by microplate reader analysis; format: functional
Summary of the method: (§1)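 Compounds at final 6.25, 12.5, 25, 50, 75 and 100 μM mixed with DPPH (final 150 or 300 μM) in EtOH containing 5% DMSO; EtOH/5% DMSO control. A517 read at steady state after 30 min at room temperature in the dark. Triplicate tests averaged.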

[3] = Antioxidant activity assessed as reduction of TPTZ-Fe3+ to TPTZ-Fe2+ after 5 mins by FRAP assay; format: functional
Summary of the method: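 Working reagent prepared fresh from TPTZ solution, TPTZ diluent and detective buffer (1:10:1 v/v), prewarmed to 37 °C. Samples at 0.15–1.5 mM (5 μL) mixed with 180 μL reagent and held 5 min at 37 °C, then A593 read. Activity expressed as FeSO4 equivalents from a FeSO4 standard curve (0.15–5.00 mM).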

[4] = biological target: Amyloid-beta precursor protein (Homo sapiens) (UniProt P05067); assay: Neuroprotective activity against amyloid beta (25 to 35)-induced cell death in human SH-SY5Y cells assessed as cell viability at 0.08 uM after 24 hrs by MTT assay relative to control; format: functional, cell-based
[5] = biological target: Amyloid-beta precursor protein (Homo sapiens) (UniProt P05067); assay: Neuroprotective activity against amyloid beta (25 to 35)-induced cell death in human SH-SY5Y cells assessed as cell viability at 2 uM after 24 hrs by MTT assay relative to control; format: functional, cell-based
[6] = biological target: Amyloid-beta precursor protein (Homo sapiens) (UniProt P05067); assay: Neuroprotective activity against amyloid beta (25 to 35)-induced cell death in human SH-SY5Y cells assessed as cell viability at 0.4 uM after 24 hrs by MTT assay relative to control; format: functional, cell-based
[7] = tested on: Radical scavenging activity; assay: Antioxidant activity assessed as 150 uM DPPH free radical scavenging activity under dark condition after 30 mins by microplate reader analysis; format: functional; summary of the method: as §1
[8] = Antioxidant activity assessed as reduction of TPTZ-Fe3+ to TPTZ-Fe2+ at 0.15 to 1.5 mM after 5 mins by FRAP assay; format: functional

Amyloid-beta precursor protein (Homo sapiens), sequence (P05067 whole entry): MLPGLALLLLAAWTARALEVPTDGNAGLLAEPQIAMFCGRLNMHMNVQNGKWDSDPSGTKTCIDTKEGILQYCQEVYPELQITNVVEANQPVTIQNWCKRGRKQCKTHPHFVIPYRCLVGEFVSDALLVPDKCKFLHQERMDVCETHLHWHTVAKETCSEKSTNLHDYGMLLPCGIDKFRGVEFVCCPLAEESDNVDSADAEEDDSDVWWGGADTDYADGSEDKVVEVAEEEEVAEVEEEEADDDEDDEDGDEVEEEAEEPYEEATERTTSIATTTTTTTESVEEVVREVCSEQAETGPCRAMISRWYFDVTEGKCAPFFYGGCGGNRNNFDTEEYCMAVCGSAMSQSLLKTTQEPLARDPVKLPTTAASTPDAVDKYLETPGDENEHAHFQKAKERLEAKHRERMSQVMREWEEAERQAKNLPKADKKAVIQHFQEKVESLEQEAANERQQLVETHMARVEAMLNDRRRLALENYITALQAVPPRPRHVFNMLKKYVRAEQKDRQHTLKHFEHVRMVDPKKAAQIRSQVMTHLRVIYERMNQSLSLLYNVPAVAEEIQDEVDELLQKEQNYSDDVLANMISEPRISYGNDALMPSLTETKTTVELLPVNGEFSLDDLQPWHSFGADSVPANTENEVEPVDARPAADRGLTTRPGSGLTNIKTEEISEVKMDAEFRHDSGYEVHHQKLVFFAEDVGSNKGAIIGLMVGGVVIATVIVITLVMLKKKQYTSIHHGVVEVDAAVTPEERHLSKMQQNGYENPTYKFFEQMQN

| IC50 [2] | IC50 [7] | Compound | Activity [1] | Activity [3] | Activity [4] | Activity [5] | Activity [6] | Activity [8] |
| --- | --- | --- | --- | --- | --- | --- | --- | --- |
| 83.4 µM | 37.5 µM | COc1cc([C@@H]2c3cc(OC)c(O)cc3C=C(C)[C@H]2C)ccc1O | 65.2% | Dose-dependent effect | 58.6% | 62.1% | 60.7% | – |
| 59.3 µM | 24.7 µM | O=C1O[C@H]([C@@H](O)CO)C(O)=C1O [ASCORBIC ACID] | 58% | – | 54.1% | 58.5% | 55.6% | – |
| 62.1 µM | 26.9 µM | VITAMIN E | – | – | – | – | – | – |
| – | – | Cc1c(C)c2c(c(C)c1O)CCC(C)(C(=O)O)O2 (stereo unspecified) | – | – | – | – | – | Active |
| – | – | COc1ccc(C[C@@H](C)[C@@H](C)Cc2ccc3c(c2)OCO3)cc1OC | 61.9% | – | 58.1% | 61.1% | 62.2% | inactive |
| 44.5 µM | 23.3 µM | COc1cc([C@H]2O[C@H](c3ccc4c(c3)OCO4)[C@@H](C)[C@H]2C)ccc1O | – | Dose-dependent effect | – | – | – | – |
| – | – | COc1ccc(C(=O)O[C@@H](c2ccc3c(c2)OCO3)[C@H](C)C(C)=O)cc1OC | 66.8% | – | 58.3% | 68.9% | 65.4% | inactive |
| 360 µM | 181 µM | COc1cc([C@H]2c3cc4c(cc3C[C@@H](C)[C@@H]2C)OCO4)ccc1O | 60.5% | Dose-dependent effect | 57.7% | 60.5% | 59.9% | – |
| – | – | COc1ccc([C@H]2c3cc4c(cc3C[C@@H](C)[C@@H]2C)OCO4)cc1OC | 58.7% | – | 57.4% | 59.8% | 58.2% | inactive |
| 75.1 µM | 33.2 µM | COc1cc(C[C@H](C)[C@H](C)Cc2ccc3c(c2)OCO3)ccc1O [AUSTROBAILIGNAN 6] | 64.4% | Dose-dependent effect | 57% | 61.8% | 61.5% | – |
| 34.6 µM | 15.7 µM | COc1cc(C[C@@H](C)[C@@H](C)Cc2ccc(O)c(OC)c2)ccc1O [MESODIHYDROGUAIARETIC ACID] | 68.3% | Dose-dependent effect | 62.2% | 69.2% | 63.8% | – |
| – | – | COc1ccc([C@H]2O[C@H](c3ccc4c(c3)OCO4)[C@@H](C)[C@H]2C)cc1OC | 60.4% | – | 58.2% | 58.6% | 58.1% | inactive |
| – | – | OC[C@H](Cc1ccc2c(c1)OCO2)[C@H](CO[C@@H]1O[C@H](CO[C@@H]2O[C@@H](CO)[C@H](O)[C@H]2O)[C@@H](O)[C@H](O)[C@H]1O)Cc1ccc2c(c1)OCO2 | 58.3% | – | 58% | 62% | 59.2% | inactive |
| – | – | COc1ccc([C@H](OC(=O)c2ccc3c(c2)OCO3)[C@H](C)C(C)=O)cc1OC | – | – | – | – | – | inactive |
| – | – | OC[C@H](Cc1ccc2c(c1)OCO2)[C@H](CO[C@@H]1O[C@H](CO)[C@@H](O)[C@H](O)[C@H]1O)Cc1ccc2c(c1)OCO2 | 65.2% | – | 65% | 63.1% | 64% | inactive |
